# Reference: ChEMBL document CHEMBL3352384, “Synthesis and biological activity of new salicylanilide N,N-disubstituted carbamates and thiocarbamates” (Bioorg Med Chem, 2014)
# Tests used:
# [1] = system: Mycobacterium tuberculosis; assay: Antimycobacterial activity against Mycobacterium tuberculosis H37Rv 331/88 assessed as complete growth inhibition after 14 days; type: functional; details: H37Rv 331/88, 336 h
# Summary of the method: (§1)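 M. tuberculosis 331/88 (H37Rv) inoculum diluted 10-3, M. avium 330/88 diluted 10-5. MIC is the lowest concentration giving complete growth inhibition. Isoniazid and p-aminosalicylic acid as references. Quadruplicate, repeated twice.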
# Mycobacterium kansasii [2] = assay: Antimycobacterial activity against Mycobacterium kansasii 235/80 assessed as complete growth inhibition after 14 days; type: functional; details: 235/80, 336 h
# Summary of the method: (§2)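 Dilutions of M. kansasii inoculum were 10-4 for strain 235/80 and 10-5 for clinical isolate 6509/96. MIC was the lowest concentration giving complete growth inhibition, run in quadruplicate and repeated twice.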
# Mycobacterium avium [3] = assay: Antimycobacterial activity against Isoniazid, rifampicin, ofloxacin and ethambutol-resistant Mycobacterium avium 330/88 assessed as complete growth inhibition after 14 days; type: functional; details: 330/88, 336 h; summary of the method: as §1
# Mycobacterium kansasii [4] = assay: Antimycobacterial activity against Mycobacterium kansasii 235/80 assessed as complete growth inhibition after 21 days; type: functional; details: 235/80, 504 h; summary of the method: as §2
# Mycobacterium kansasii [5] = assay: Antimycobacterial activity against clinical isolate Mycobacterium kansasii 6509/96 assessed as complete growth inhibition after 21 days; type: functional; details: 6509/96, 504 h; summary of the method: as §2
# [6] = system: Mycobacterium tuberculosis; assay: Antimycobacterial activity against Mycobacterium tuberculosis H37Rv 331/88 assessed as complete growth inhibition after 21 days; type: functional; details: H37Rv 331/88, 504 h; summary of the method: as §1
# [7] = Selectivity index, ratio of IC50 for human HepG2 cells to MIC for Trichophyton mentagrophytes 445
# [8] = Selectivity index, ratio of IC50 for human HepG2 cells to MIC for Mycobacterium tuberculosis H37Rv; type: toxicity, cell-based; details: read-out: Selectivity Index
# Summary of the method: (§3)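 Selectivity index = HepG2 IC50 / MIC. HepG2 cells (passage 3–4) grown in Eagle's MEM with 10% FBS, L-glutamine and non-essential amino acids. Compounds added from DMSO, eight concentrations in triplicate, tetrazolium-reduction colorimetric read-out.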
# HepG2 = assay: Cytotoxicity against human HepG2 cells assessed as reduction in cell viability after 24 hrs by MTS assay; type: cell-based; details: HepG2, 24 h
# Summary of the method: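 HepG2 hepatocellular carcinoma cells (passage 3–4) were grown in Eagle's MEM with 10% FBS, 1% L-glutamine and non-essential amino acids. Compounds were added from DMSO at eight concentrations in triplicate, with 10% DMSO as the 0% viability control. Viability was read by tetrazolium salt reduction (CellTiter 96 AQueous One). IC50 is the concentration reducing viability to 50% of control.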
# Mycobacterium kansasii [9] = assay: Antimycobacterial activity against Mycobacterium kansasii 235/80 assessed as complete growth inhibition after 7 days; type: functional; details: 235/80, 168 h; summary of the method: as §2
# Mycobacterium kansasii [10] = assay: Antimycobacterial activity against clinical isolate Mycobacterium kansasii 6509/96 assessed as complete growth inhibition after 14 days; type: functional; details: 6509/96, 336 h; summary of the method: as §2
# Mycobacterium avium [11] = assay: Antimycobacterial activity against Isoniazid, rifampicin, ofloxacin and ethambutol-resistant Mycobacterium avium 330/88 assessed as complete growth inhibition after 21 days; type: functional; details: 330/88, 504 h; summary of the method: as §1
# Mycobacterium kansasii [12] = assay: Antimycobacterial activity against clinical isolate Mycobacterium kansasii 6509/96 assessed as complete growth inhibition after 7 days; type: functional; details: 6509/96, 168 h; summary of the method: as §2
# [13] = Inhibition of Mycobacterium tuberculosis H37Rv isocitrate lyase assessed as glyoxylate phenyl hydrazone formation at 10 uM
# [14] = Selectivity index, ratio of IC50 for human HepG2 cells to MIC for atypical mycobacteria
# Summary of the method: as §3, with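 “read-out. IC50 is the concentration reducing viability to 50% of control; 10% DMSO as 0% viability.” for “read-out.”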
Compound,MIC [1] [µM],MIC (Mycobacterium kansasii [2]) [µM],MIC (Mycobacterium avium [3]) [µM],MIC (Mycobacterium kansasii [4]) [µM],MIC (Mycobacterium kansasii [5]) [µM],MIC [6] [µM],Selectivity Index [7],selectivity ratio [8],IC50 (HepG2) [µM],MIC (Mycobacterium kansasii [9]) [µM],MIC (Mycobacterium kansasii [10]) [µM],MIC (Mycobacterium avium [11]) [µM],MIC (Mycobacterium kansasii [12]) [µM],inhibition [13] [%],Selectivity Index [14]
O=C(Nc1ccc(F)cc1)c1cc(Cl)ccc1O,8,16,16,16,16,8,3.3,3.3,26.1,8,16,32,8,14,0.8
CN(C(=O)Oc1ccc(Cl)cc1C(=O)Nc1ccc(Cl)cc1)c1ccccc1,32,125,250,125,125,32,,9,289,62.5,62.5,250,32,17,<=9
O=C(Nc1ccc(C(F)(F)F)cc1)c1cc(Cl)ccc1O,1,4,4,4,4,2,,,0.36,2,4,8,2,6,
O=C(Nc1ccc(Br)cc1)c1cc(Cl)ccc1O,4,8,8,8,8,4,16,3.9,15.7,4,8,16,4,13,1
O=C(Nc1ccc(Br)cc1)c1cc(Cl)ccc1OC(=O)N(c1ccccc1)c1ccccc1,250,125,250,125,62.5,250,,,> 100,32,62.5,250,32,19,
CN(C(=O)Oc1ccc(Cl)cc1C(=O)Nc1ccc(Br)cc1)c1ccccc1,32,125,250,125,125,32,,29.5,945,32,62.5,250,32,14,<=29.5
O=C(Nc1ccccc1)c1ccccc1OC(=O)N(c1ccccc1)c1ccccc1,125,125,62.5,125,125,125,,1.7,211,62.5,125,62.5,125,8,1.7
CN(C(=O)Oc1ccc(Cl)cc1C(=O)Nc1ccc(C(F)(F)F)cc1)c1ccccc1,125,125,250,125,125,125,,,> 100,125,125,250,125,16,
O=C(Nc1ccc(F)cc1)c1cc(Cl)ccc1OC(=O)N(c1ccccc1)c1ccccc1,250,62.5,250,62.5,125,250,,,> 100,62.5,125,250,125,22,
CN(C)C(=O)Oc1ccc(Cl)cc1C(=O)Nc1ccc(C(F)(F)F)cc1,> 1000,250,250,250,250,> 1000,,,6510,250,250,250,250,11,
